Measured values from ChEMBL document CHEMBL2169850, “3,6-bis(3-alkylguanidino)acridines as DNA-intercalating antitumor agents” (Eur J Med Chem, 2012).
The source made the active and inactive calls. The calls are words filed in the database; no cut-off is given here.

Tests used:
HL-60 [1] = test: Induction of necrosis in human HL60 cells at 5 to 25 uM incubated for 48 hrs by AnnexinV/propidium iodide staining method; type: functional, cell-based
Procedure, shortened: (§1)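 HL-60 cells (1.5 × 10^5) were exposed to compound, then stained 10 min with Annexin V-FITC in HEPES/CaCl2/NaCl binding buffer. Cells were washed, briefly stained with propidium iodide and analysed by flow cytometry for apoptotic and necrotic fractions. Mean ± SD of at least three independent experiments.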

HL-60 [2] = test: Induction of apoptosis in human HL60 cells at 5 to 25 uM incubated for 24 hrs by AnnexinV/propidium iodide staining method; type: functional, cell-based
Procedure, shortened: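 HL-60 cells (1.5 × 10^5) were treated at 5–25 µM for 24, 48 or 72 h and harvested. They were stained with Annexin V-FITC for 10 min in HEPES/CaCl2/NaCl binding buffer, washed, briefly stained with PI (1 mg/mL) and analysed by flow cytometry for apoptosis and necrosis. Mean ± SD, n ≥ 3.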

HL-60 [3] = test: Antiproliferative activity against human HL60 cells assessed as cell number at 25 uM incubated for 48 hrs by Coulter counting method; type: functional
Procedure, shortened: (§2)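 HL-60 cells in RPMI with 10% heat-inactivated FCS, antibiotics and amphotericin, 37 °C, 5% CO2, seeded in 60 mm dishes. Compound added at 5, 15 or 25 µM for 24, 48 or 72 h. Absolute cell counts taken by Coulter counter and expressed as percentage of untreated control. Mean ± SD of at least three independent experiments; one-way ANOVA with Tukey test, p < 0.05.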

HL-60 [4] = test: Antiproliferative activity against human HL60 cells assessed as cell number at 25 uM incubated for 72 hrs by Coulter counting method; type: functional; procedure, shortened: as §2
HL-60 [5] = test: Cell cycle arrest in human HL60 cells assessed as accumulation at G1 phase at 5 uM incubated for 72 hrs by flow cytometry (reference value: 47.02 +/- 6.19%); type: functional
HL-60 [6] = test: Induction of necrosis in human HL60 cells at 5 to 25 uM incubated for 24 hrs by AnnexinV/propidium iodide staining method; type: functional, cell-based; procedure, shortened: as §1
[7] = molecular target: T1, DNA topoisomerase 1 (Homo sapiens) (UniProt P11387); test: Inhibition of human topoisomerase 1 assessed as reduction in pBR322 DNA relaxation of relaxation at 5 uM by DNA unwinding assay
T1 sequence (whole entry): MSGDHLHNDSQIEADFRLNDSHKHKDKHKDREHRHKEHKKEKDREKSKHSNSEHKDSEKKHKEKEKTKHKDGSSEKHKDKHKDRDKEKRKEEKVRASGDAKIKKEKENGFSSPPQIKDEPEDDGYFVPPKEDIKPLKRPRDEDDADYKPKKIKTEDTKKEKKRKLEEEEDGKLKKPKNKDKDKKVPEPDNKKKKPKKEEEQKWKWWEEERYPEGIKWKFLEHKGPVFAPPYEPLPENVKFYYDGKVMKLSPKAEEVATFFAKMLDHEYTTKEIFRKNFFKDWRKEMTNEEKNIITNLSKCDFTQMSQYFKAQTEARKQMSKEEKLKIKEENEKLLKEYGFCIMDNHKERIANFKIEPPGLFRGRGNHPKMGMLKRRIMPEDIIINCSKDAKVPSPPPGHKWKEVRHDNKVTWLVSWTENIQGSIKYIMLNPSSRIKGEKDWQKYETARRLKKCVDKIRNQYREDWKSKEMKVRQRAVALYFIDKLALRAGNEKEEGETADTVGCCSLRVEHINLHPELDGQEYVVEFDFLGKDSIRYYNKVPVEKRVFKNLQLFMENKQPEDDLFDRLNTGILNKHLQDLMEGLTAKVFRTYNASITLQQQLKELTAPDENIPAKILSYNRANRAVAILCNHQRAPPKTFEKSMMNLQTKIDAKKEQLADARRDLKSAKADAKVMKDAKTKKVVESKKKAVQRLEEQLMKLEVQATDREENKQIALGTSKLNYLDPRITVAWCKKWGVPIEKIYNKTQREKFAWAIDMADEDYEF

Nucleic Acid = test: Binding affinity to calf thymus DNA at 9.6 uM by spectrofluorimetric titration assay; type: nucleic-acid assay; conditions: Bos taurus
Procedure, shortened: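 Fluorescence titration at 25 °C in 0.01 M Tris, pH 7.4. Compound (9.58 × 10^-6 M) was titrated with ctDNA from 0 to 2.57 × 10^-4 M bp, excited at 384 nm, and emission recorded from 400 to 600 nm. K and n were obtained from McGhee–von Hippel fits of Scatchard data.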

HL-60 [8] = test: Drug uptake in human HL60 cells with normal morphology at 50 uM incubated for 18 hrs by fluorescence microscopy; type: ADME, cell-based; conditions: hl-60, 18 h
Procedure, shortened: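 HL-60 cells were treated with 50 µM compound for 18 h, washed with PBS, resuspended in HBSS and mounted as native slides. Cells were imaged by inverted fluorescence microscopy at 40×, with excitation 360/40 and emission 470/40. The fluorescence channel was merged with brightfield images.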

Activity [7] | Activity (Nucleic Acid) | Drug uptake (HL-60 [8]) | Compound | Activity (HL-60 [1]) | Activity (HL-60 [2]) | Activity (HL-60 [3]) | Activity (HL-60 [4]) | Activity (HL-60 [5]) | Activity (HL-60 [6])
Active |  |  | CCNC(=N)Nc1ccc2cc3ccc(NC(=N)NCC)cc3nc2c1.Cl.Cl.O | inactive | inactive | 86.85% | 94.84% | inactive | inactive
Active | Active | Active | CCCCCCNC(=N)Nc1ccc2cc3ccc(NC(=N)NCCCCCC)cc3nc2c1.Cl.Cl.O | Active |  | 40.67% | 20.46% | 48.93% | 
